The test system of data set [1] is Quadruplex DNA. Kind of data set: Binding affinity to wild type telomeric Htg24 G-quadruplex DNA (unknown origin) assessed as antiparallel structure at 5 uM under pH condition 7.4 with 60 mM K+ ion by CD spectra analysis. The format is nucleic-acid assay. In a few lines:
(§1)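 CD spectra recorded on G4-DNA and ligand, each at 5 μM, in 10 mM Tris-HCl, pH 7.4, with 60 mM KCl. Scan range 220–340 nm in a 1 mm quartz cuvette, 1 nm bandwidth and step, 0.5 s/point. Each spectrum is the average of three scans.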

Data set [2] concerns Quadruplex DNA [UNDEFINED MUTATION]. Kind of data set: Binding affinity to telomeric Htg24 G-quadruplex DNA G21A mutant (unknown origin) assessed as strong fluorescence signal at 5 uM under pH condition 7.4 by fluorescence titration analysis. Format: nucleic-acid assay. The settings on record: Homo sapiens. In a few lines:
(§2)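 Ligand 5 μM mixed with wild-type or point-mutant Htg24 in Tris-HCl buffer with 60 mM KCl; signal change calculated as (F mutant − F wild type)/F wild type.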

The test system is the same in data set [3]. Nature of the data set: Effect on confirmation of telomeric Htg24 G-quadruplex DNA A8G mutant (unknown origin) assessed as hybrid topology at 5 uM at pH 7.4 by circular dichroism analysis. As to conditions: Homo sapiens. Format: nucleic-acid assay. In a few lines:
as §1
A general note: Circular dichroism is widely used to follow secondary structure.

The nature of data set [4]: Drug uptake in nucleolus of human U87 cells assessed as change in fluorescence signal at 5 uM for 30 mins co-stained with DAPI for 10 mins followed by treating with RNase and measured after 30 mins by confocal laser fluorescence microscopic analysis. The format is ADME, subcellular. As to conditions: u-87mg atcc, 1.167 h, time 70 min.
In data set [5] the target is Quadruplex DNA. Kind of data set: Binding affinity to c-myc promoter G-quadruplex DNA Pu27 (unknown origin) assessed as dissociation constant by isothermal titration calorimetric analysis. The format is nucleic-acid assay. In short, it runs like this: (§3)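 ITC at 25 °C: DNA preannealed at 95 °C for 5 min, cooled and held at 4 °C overnight, in 25 mM KH2PO4, 60 mM KCl, pH 7.4, 0.5% DMSO. DNA 10 μM in cell, ligand 500 μM in syringe; 19 injections of 4 s, 150 s apart, 750 rpm stirring; blank heat subtracted before model fitting.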

The subject of data set [6] is Quadruplex DNA. Kind of data set: Binding affinity to telomeric Htg24 G-quadruplex DNA (unknown origin) at 5 uM at pH 7.4 by UV-spectrophotometric titration analysis. The format is nucleic-acid assay. In short, it runs like this:
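UV-vis titration of ligand (5 μM) with Htg24 (0–15 μM) in 10 mM Tris-HCl pH 7.4 containing 60 mM KCl, added until saturation.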

Data set [7] relates to Quadruplex DNA. Kind of data set: Binding affinity to G4 quadruplex DNA in human HeLa cells assessed as increase in number of BG4 foci at 10 to 20 uM. The format is cell-based. As to conditions: dose 10-20 µM.
In data set [8] the test system is Quadruplex DNA [UNDEFINED MUTATION]. Nature of the data set: Effect on confirmation of telomeric Htg24 G-quadruplex DNA G22T mutant (unknown origin) assessed as hybrid topology at 5 uM at pH 7.4 by circular dichroism analysis. The format is nucleic-acid assay. As to conditions: Homo sapiens. In a few lines: as §1
Data set [9] has the same test system. Nature of the data set: Binding affinity to telomeric Htg24 G-quadruplex DNA G21T mutant (unknown origin) assessed as strong fluorescence signal at 5 uM under pH condition 7.4 by fluorescence titration analysis. Format: nucleic-acid assay. As to conditions: Homo sapiens. In a few lines:
(§4)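 Ligand held at 5 μM and mixed with each Htg24 point mutant in Tris-HCl buffer containing 60 mM KCl, pH 7.4. Fluorescence was read, and the signal change was computed as (F mutant − F wild type)/F wild type.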

Data set [10] in a line: Water solubility of compound at 25 degreeC. Format: physicochemical. In a few lines: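 Solubility in water measured at 25 °C.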
The test system of data set [11] is Quadruplex DNA [UNDEFINED MUTATION]. Nature of the data set: Binding affinity to telomeric Htg24 G-quadruplex DNA G23T mutant (unknown origin) assessed as fluorescence signal at 5 uM under pH condition 7.4 by fluorescence titration analysis. The format is nucleic-acid assay. The settings on record: Homo sapiens. In short, it runs like this: as §4
The test system is the same in data set [12]. Kind of data set: Binding affinity to telomeric Htg24 G-quadruplex DNA A20G mutant (unknown origin) assessed as negative fluorescence signal at 5 uM under pH condition 7.4 by fluorescence titration analysis. The format is nucleic-acid assay. The settings on record: Homo sapiens. In short, it runs like this: as §2
The test system is the same in data set [13]. Nature of the data set: Binding affinity to telomeric Htg24 G-quadruplex DNA G17C mutant (unknown origin) assessed as negative fluorescence signal at 5 uM under pH condition 7.4 by fluorescence titration analysis. Format: nucleic-acid assay. As to conditions: Homo sapiens. In short, it runs like this:
as §2

Data set [14] has the same test system. Nature of the data set: Binding affinity to telomeric Htg24 G-quadruplex DNA G22A mutant (unknown origin) assessed as negative fluorescence signal at 5 uM under pH condition 7.4 by fluorescence titration analysis. Format: nucleic-acid assay. As to conditions: Homo sapiens. In short, it runs like this: as §4
For data set [15], the target named is Quadruplex DNA. Nature of the data set: Binding affinity to telomeric Htg24 G-quadruplex DNA (unknown origin) assessed as dissociation constant by isothermal titration calorimetric analysis. Format: nucleic-acid assay. In short, it runs like this: as §3
For orientation: ITC needs no label: the signal is the heat of the interaction.

Data set [16] in a line: Drug uptake in nucleolus of human U87 cells assessed as imaging of G-quadruplex at 5 uM for 30 mins followed by co-staining with DAPI and measured after 10 mins by confocal laser fluorescence microscopic analysis. The settings on record: u-87mg atcc, 40 min. Format: ADME, subcellular. In short, it runs like this:
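Live U87 cells were co-stained with ligand (5 μM, 30 min) and DAPI (1 μM, 10 min). Confocal imaging used excitation at 402 nm for DAPI and 488 or 571 nm for the ligand.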

For data set [17], the system named is Quadruplex DNA [UNDEFINED MUTATION]. Kind of data set: Binding affinity to telomeric Htg24 G-quadruplex DNA G15A mutant (unknown origin) assessed as fluorescence signal at 5 uM under pH condition 7.4 by fluorescence titration analysis. Format: nucleic-acid assay. The settings on record: Homo sapiens.
For data set [18] the test system is unchanged. Kind of data set: Effect on confirmation of telomeric Htg24 G-quadruplex DNA G16A mutant (unknown origin) assessed as parallel topology at 5 uM at pH 7.4 by circular dichroism analysis. The format is nucleic-acid assay. The settings on record: Homo sapiens. In a few lines: as §1
Data set [19] shares this test system. Nature of the data set: Effect on confirmation of telomeric Htg24 G-quadruplex DNA G16C mutant (unknown origin) assessed as parallel topology at 5 uM at pH 7.4 by circular dichroism analysis. As to conditions: Homo sapiens. The format is nucleic-acid assay. In a few lines:
as §1

Data set [20] deals with Quadruplex DNA. Nature of the data set: Binding affinity to telomeric Htg24 G-quadruplex DNA (unknown origin) assessed as fluorescence quantum yield by fluorescence spectrophotometric method. The format is nucleic-acid assay. In a few lines: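 Fluorescence quantum yield determined against fluorescein (Φ = 0.95) in 1% NaOH ethanol. Five increasing ligand concentrations added to fixed DNA, with absorbance and emission recorded for each.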

Data set [21] concerns Quadruplex DNA. Nature of the data set: Binding affinity to telomeric Htg24 G-quadruplex DNA (unknown origin) assessed as change in melting temperature at 5 uM at pH 7.4 by circular dichroism analysis. The format is nucleic-acid assay. In short, it runs like this: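 CD melting: G4-DNA 5 μM with ligand 5 μM in 10 mM Tris-HCl pH 7.4, 60 mM KCl; signal recorded at 1 °C intervals from 25 to 95 °C, heating 1.0 °C/min.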

For data set [22], the system named is Quadruplex DNA [UNDEFINED MUTATION]. Kind of data set: Binding affinity to telomeric Htg24 G-quadruplex DNA G22C mutant (unknown origin) assessed as negative fluorescence signal at 5 uM under pH condition 7.4 by fluorescence titration analysis. Format: nucleic-acid assay. The settings on record: Homo sapiens. In a few lines: as §4
Data set [23] has as its target Telomerase reverse transcriptase (Homo sapiens) (UniProt O14746). Kind of data set: Inhibition of telomerase in human HeLa cells incubated for 36 hrs by TRAP assay. Format: cell-based. As to conditions: dose 1-20 µM. In a few lines: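 HeLa cells were treated with ligand for 36 h, and 10^6 cells were lysed in CHAPS buffer on ice for 30 min. Extract protein (10–750 ng/ml) was extended with TS primer in TRAP buffer (pH 8.3) at 30 °C for 30 min, then heat-inactivated at 95 °C. Products were PCR-amplified for 33 cycles, resolved on 10% native PAGE and stained with SYBR Gold.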

For data set [24], the system named is Quadruplex DNA. Nature of the data set: Binding affinity to telomeric Htg24 G-quadruplex DNA (unknown origin) assessed as compound-DNA complex stoichiometry ratio of 1:1 by Job's plot analysis. The format is nucleic-acid assay.

Here are results for 1 molecule from ChEMBL document CHEMBL4834396, “Molecular Recognition and Imaging of Human Telomeric G-Quadruplex DNA in Live Cells: A Systematic Advancement of Thiazole Orange Scaffold To Enhance Binding Specificity and Inhibition of Gene Expression” (J Med Chem, 2021).

SMILES strings stand for the structures. The source made the active and inactive calls. The calls are words filed in the database; no cut-off is given here.

Chain of Telomerase reverse transcriptase (Homo sapiens) (O14746 whole entry): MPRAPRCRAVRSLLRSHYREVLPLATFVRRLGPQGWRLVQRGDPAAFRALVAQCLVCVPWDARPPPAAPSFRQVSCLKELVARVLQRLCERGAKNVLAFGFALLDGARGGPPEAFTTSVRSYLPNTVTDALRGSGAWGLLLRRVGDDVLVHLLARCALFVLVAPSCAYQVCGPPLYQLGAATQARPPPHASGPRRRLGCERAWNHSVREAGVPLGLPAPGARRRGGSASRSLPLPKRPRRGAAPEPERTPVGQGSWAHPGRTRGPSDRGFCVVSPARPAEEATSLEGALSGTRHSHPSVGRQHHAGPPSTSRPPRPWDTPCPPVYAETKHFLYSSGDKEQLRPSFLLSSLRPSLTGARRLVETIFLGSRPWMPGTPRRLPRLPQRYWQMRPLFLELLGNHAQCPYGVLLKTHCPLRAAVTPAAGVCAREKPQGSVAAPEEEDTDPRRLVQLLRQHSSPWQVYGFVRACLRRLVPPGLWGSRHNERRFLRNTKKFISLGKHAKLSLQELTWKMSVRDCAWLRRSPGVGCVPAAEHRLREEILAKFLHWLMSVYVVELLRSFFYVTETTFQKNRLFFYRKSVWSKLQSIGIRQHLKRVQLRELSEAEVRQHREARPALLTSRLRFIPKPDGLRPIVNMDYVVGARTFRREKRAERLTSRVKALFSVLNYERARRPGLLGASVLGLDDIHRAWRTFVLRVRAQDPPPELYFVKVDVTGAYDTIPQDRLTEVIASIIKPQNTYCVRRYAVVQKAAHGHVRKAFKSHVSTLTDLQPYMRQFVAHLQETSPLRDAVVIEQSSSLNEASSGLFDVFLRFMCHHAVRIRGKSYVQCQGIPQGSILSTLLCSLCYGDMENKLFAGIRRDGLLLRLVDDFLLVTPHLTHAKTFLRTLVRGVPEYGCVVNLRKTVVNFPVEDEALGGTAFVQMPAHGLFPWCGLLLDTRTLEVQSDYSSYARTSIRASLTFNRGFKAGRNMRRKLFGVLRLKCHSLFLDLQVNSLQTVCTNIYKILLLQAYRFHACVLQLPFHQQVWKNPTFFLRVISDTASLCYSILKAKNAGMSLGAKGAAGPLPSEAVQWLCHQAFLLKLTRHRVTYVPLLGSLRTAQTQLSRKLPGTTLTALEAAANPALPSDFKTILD

With `CN(C)c1ccc(/C=C/c2cc(/C=C3\Sc4ccccc4N3CCCN3CCOCC3)c3ccccc3[n+]2C)cc1.[I-]`, the result in data set [1], in data set [2], in data set [3], in data set [6], in data set [7] and in data set [8] was Active. Also, the result in [9], in [12], in data set [13], in [14], in [18] and in [19] was Active. For the same molecule, the outcome in data set [22] and in [24] was Active. Besides, the Drug uptake result in [4] was “Not Active”; in data set [16] it was “Active”. The Kd (commonly the concentration at which binding is half-saturated) is 3.27 µM in [5] and 0.65 µM in data set [15]. The solubility (commonly the concentration that dissolves in the medium under given conditions) in data set [10] was 122 µM. The outcome in data set [11] and in data set [17] was inactive. Moreover, the Activity in data set [20] came out at 0.217. Further, the ΔTm (commonly the shift of the melting midpoint relative to a reference) in data set [21] came to 9.1 °C. The inhibition entry in data set [23] is “Dose-Dependent Effect”.
